Measurements taken from ChEMBL document CHEMBL4411315, “Discovery of Novel Dual Histone Deacetylase and Mammalian Target of Rapamycin Target Inhibitors as a Promising Strategy for Cancer Therapy” (J Med Chem, 2019).

Experiments:
[1] = system: MM1.S; assay: Antiproliferative activity against human MM1S cells after 72 hrs by MTT assay; type: functional, cell-based
[2] = system: HCT-116; assay: Antiproliferative activity against human HCT116 cells after 72 hrs by MTT assay; type: functional, cell-based; details: HCT-116, 72 h
[3] = system: Raji; assay: Antiproliferative activity against human Raji cells after 72 hrs by MTT assay; type: functional, cell-based
Outline: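 Log-phase cells were plated at 10000-15000 per well and exposed to serial concentrations after 24 h for 72 h. Read-out was MTT for 1-3 h, then 20% SDS overnight and absorbance at 570 nm. IC50 was calculated from growth versus untreated control, as mean ± SEM of at least three independent experiments.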

[4] = target: Histone deacetylase 2 (Homo sapiens, UniProt Q92769); assay: Inhibition of recombinant full length human HDAC2 expressed in baculovirus expression system using Ac-peptide-AMC as substrate preincubated for 15 mins followed by substrate addition and measured after 1 hr by fluorescence assay
Sequence of Histone deacetylase 2 (Q92769 whole entry): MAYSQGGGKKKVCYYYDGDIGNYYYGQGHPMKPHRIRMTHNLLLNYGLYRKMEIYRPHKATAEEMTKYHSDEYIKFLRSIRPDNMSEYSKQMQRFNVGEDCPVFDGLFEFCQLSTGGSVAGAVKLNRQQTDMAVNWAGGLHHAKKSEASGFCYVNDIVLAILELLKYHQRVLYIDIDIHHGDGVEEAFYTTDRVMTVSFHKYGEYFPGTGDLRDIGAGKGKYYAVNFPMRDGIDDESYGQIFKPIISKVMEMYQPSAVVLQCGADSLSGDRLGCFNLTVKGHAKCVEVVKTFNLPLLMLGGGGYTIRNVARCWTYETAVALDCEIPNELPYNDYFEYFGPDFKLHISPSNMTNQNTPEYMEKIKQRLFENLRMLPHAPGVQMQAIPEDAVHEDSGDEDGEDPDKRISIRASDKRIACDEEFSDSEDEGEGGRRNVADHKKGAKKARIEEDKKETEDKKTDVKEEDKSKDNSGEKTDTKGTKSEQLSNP

[5] = system: MCF7; assay: Antiproliferative activity against human MCF7 cells after 72 hrs by MTT assay; type: functional, cell-based; details: MCF7, 72 h
[6] = target: Histone deacetylase 8 (Homo sapiens, UniProt Q9BY41); assay: Inhibition of recombinant full length C-terminal His-tagged human HDAC8 expressed in baculovirus expression system using Ac-peptide-AMC as substrate preincubated for 15 mins followed by substrate addition and measured after 1 hr by fluorescence assay
Sequence of Histone deacetylase 8 (Q9BY41 whole entry): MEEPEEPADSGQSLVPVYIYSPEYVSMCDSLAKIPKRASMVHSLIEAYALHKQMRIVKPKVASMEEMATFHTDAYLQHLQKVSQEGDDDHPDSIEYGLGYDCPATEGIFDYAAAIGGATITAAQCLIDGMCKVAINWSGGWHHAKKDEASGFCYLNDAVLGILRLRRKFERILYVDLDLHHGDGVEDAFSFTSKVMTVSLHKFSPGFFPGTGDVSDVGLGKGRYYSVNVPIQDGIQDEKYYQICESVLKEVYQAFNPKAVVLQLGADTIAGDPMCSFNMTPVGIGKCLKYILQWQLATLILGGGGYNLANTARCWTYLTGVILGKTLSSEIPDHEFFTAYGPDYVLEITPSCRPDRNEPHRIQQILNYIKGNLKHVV

[7] = target: Protein deacetylase HDAC6 (Homo sapiens, UniProt Q9UBN7); assay: Inhibition of recombinant full length HDAC6 (unknown origin) using Ac-peptide-AMC as substrate preincubated for 15 mins followed by substrate addition and measured after 1 hr by fluorescence assay
Sequence of Protein deacetylase HDAC6 (Q9UBN7 whole entry): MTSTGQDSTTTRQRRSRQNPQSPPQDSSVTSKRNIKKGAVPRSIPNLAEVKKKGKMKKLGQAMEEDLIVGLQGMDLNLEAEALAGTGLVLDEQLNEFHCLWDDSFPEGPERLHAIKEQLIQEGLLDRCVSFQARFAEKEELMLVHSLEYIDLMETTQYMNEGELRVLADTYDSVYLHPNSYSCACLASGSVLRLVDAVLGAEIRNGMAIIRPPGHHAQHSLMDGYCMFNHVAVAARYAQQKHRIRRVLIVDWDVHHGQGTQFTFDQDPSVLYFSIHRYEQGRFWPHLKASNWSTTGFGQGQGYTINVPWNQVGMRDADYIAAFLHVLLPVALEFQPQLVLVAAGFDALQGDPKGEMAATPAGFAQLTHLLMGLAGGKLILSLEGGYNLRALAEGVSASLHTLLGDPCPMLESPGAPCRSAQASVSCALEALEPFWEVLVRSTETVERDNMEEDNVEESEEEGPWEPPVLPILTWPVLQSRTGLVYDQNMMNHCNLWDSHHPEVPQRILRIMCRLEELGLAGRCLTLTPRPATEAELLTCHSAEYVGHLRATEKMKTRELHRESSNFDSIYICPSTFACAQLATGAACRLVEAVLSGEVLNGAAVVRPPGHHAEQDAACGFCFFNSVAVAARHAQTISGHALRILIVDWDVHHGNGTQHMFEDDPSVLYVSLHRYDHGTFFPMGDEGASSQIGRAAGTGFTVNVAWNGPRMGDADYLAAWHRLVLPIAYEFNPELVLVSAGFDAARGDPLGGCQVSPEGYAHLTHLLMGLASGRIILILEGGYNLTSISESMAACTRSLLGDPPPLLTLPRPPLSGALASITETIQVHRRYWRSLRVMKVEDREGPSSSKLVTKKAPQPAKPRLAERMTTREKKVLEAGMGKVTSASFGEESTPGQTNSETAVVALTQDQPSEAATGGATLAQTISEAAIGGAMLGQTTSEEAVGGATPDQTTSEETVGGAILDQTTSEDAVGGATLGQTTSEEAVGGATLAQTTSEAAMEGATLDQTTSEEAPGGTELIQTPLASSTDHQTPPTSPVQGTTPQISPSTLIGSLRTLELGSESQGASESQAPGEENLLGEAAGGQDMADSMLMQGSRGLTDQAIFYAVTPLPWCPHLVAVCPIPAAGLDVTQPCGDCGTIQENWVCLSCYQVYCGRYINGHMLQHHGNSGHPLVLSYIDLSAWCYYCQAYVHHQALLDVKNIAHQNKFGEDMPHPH

[8] = target: Histone deacetylase 1 (Homo sapiens, UniProt Q13547); assay: Inhibition of recombinant full length HDAC1 (unknown origin) using Ac-peptide-AMC as substrate preincubated for 15 mins followed by substrate addition and measured after 1 hr by fluorescence assay
Sequence of Histone deacetylase 1 (Q13547 whole entry): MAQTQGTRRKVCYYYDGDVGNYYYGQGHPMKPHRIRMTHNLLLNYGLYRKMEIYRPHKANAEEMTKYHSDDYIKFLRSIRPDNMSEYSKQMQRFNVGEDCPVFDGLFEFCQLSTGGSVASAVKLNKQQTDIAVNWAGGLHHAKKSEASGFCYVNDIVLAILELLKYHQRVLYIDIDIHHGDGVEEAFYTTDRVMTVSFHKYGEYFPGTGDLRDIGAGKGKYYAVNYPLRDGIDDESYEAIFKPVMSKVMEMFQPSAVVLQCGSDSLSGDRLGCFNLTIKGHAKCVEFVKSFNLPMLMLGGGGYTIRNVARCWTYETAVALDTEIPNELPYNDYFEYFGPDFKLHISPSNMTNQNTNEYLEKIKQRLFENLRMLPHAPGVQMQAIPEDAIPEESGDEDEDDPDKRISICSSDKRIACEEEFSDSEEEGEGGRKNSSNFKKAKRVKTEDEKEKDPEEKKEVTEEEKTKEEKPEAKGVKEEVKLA

[9] = target: Polyamine deacetylase HDAC10 (Homo sapiens, UniProt Q969S8); assay: Inhibition of recombinant full length N-terminal FLAG-tagged human HDAC10 expressed in baculovirus infected sf9 cells using Ac-peptide-AMC as substrate preincubated for 15 mins followed by substrate addition and measured after 1 hr by fluorescence assay
Sequence of Polyamine deacetylase HDAC10 (Q969S8 whole entry): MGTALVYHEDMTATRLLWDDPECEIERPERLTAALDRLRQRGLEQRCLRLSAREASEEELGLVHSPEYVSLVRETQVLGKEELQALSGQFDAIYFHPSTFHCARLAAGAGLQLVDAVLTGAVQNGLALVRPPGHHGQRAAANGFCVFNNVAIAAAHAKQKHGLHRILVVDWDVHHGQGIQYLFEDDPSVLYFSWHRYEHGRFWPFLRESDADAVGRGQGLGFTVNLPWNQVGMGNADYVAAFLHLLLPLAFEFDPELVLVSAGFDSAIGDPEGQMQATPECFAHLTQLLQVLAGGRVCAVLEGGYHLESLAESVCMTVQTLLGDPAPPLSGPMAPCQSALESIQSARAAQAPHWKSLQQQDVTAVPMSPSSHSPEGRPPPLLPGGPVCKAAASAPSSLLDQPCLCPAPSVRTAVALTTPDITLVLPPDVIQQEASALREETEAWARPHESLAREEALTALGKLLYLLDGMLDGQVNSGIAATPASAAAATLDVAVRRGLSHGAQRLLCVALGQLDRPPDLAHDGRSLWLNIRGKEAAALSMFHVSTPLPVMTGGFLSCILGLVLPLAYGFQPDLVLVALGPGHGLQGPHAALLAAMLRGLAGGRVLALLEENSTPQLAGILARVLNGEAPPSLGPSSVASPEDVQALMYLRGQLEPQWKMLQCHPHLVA

[10] = target: T1, Serine/threonine-protein kinase mTOR (Homo sapiens, UniProt P42345); assay: Inhibition of recombinant N-terminal FLAG-tagged human mTOR (1362 to end residues) at 500 nM using ULight-4E-BP1 (Thr37/46) peptide as substrate after 1 hr by fluorescence assay relative to control
[11] = target: Histone deacetylase 3 (Homo sapiens, UniProt O15379); assay: Inhibition of recombinant full length HDAC3 (unknown origin) using Ac-peptide-AMC as substrate preincubated for 15 mins followed by substrate addition and measured after 1 hr by fluorescence assay
Sequence of Histone deacetylase 3 (O15379 whole entry): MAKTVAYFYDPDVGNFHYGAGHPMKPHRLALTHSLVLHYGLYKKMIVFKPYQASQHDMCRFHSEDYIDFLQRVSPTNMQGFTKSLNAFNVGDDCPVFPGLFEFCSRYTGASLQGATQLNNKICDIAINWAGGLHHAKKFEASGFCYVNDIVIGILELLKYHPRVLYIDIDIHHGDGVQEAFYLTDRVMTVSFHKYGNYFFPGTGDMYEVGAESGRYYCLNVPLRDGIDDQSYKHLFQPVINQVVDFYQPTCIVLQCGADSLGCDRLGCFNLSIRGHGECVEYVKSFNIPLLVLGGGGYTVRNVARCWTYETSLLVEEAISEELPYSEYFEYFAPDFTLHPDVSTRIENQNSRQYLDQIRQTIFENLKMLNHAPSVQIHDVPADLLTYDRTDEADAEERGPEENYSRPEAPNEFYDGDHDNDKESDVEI

[12] = target: T2, PI3-kinase p110-alpha/p85-alpha (Homo sapiens) (UniProt P27986+P42336); assay: Inhibition of recombinant human full length N-terminal His-tagged/untagged p110alpha/p85alpha expressed in baculovirus expression system at 500 nM using PIP2 as substrate after 1 hr by Kinase-Glo reagent-based assay relative to control
[13] = target: T1, Serine/threonine-protein kinase mTOR; assay: Inhibition of recombinant N-terminal FLAG-tagged human mTOR (1362 to end residues) using ULight-4E-BP1 (Thr37/46) peptide as substrate after 1 hr by fluorescence assay
Outline: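 mTOR enzyme, ATP, compound and ULight-4E-BP1 (Thr37/46) peptide in kinase buffer were incubated 1 h at room temperature. EDTA quench plus Eu-anti-phospho-4E-BP1 antibody was added and equilibrated 1 h. TR-FRET was read at excitation 320 or 340 nm and emission 665 nm. Curves were fitted, and values are means of at least two experiments.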

[14] = system: MV4-11; assay: Antiproliferative activity against human MV4-11 cells after 72 hrs by MTT assay; type: functional, cell-based; details: MV4-11, 72 h
[15] = system: OCI-AML-3; assay: Antiproliferative activity against human OCI-AML3 cells after 72 hrs by MTT assay; type: functional, cell-based; details: OCI-AML-3, 72 h
[16] = system: OCI-AML2; assay: Antiproliferative activity against human OCI-AML2 cells after 72 hrs by MTT assay; type: functional, cell-based; details: OCI-AML2, 72 h
[17] = target: T2, PI3-kinase p110-alpha/p85-alpha (Homo sapiens); assay: Inhibition of recombinant human full length N-terminal His-tagged/untagged p110alpha/p85alpha expressed in baculovirus expression system at 1000 nM using PIP2 as substrate after 1 hr by Kinase-Glo reagent-based assay relative to control
Outline: (§1)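 PI3Kα (p110α/p85α) incubated with PIP2 substrate and ATP in kinase buffer for 1 h at room temperature. Kinase-Glo reagent was then added for 15 min before luminescence read-out. Inhibition rate at 100 or 1000 nM is the mean of at least two experiments.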

[18] = target: T2, PI3-kinase p110-alpha/p85-alpha (Homo sapiens); assay: Inhibition of recombinant human full length N-terminal His-tagged/untagged p110alpha/p85alpha expressed in baculovirus expression system at 100 nM using PIP2 as substrate after 1 hr by Kinase-Glo reagent-based assay relative to control; outline: as §1

IC50 [1] [nM] | IC50 [2] [nM] | IC50 [3] [nM] | IC50 [4] [nM] | IC50 [5] [nM] | IC50 [6] [nM] | IC50 [7] [nM] | IC50 [8] [nM] | IC50 [9] [nM] | inhibition [10] [%] | IC50 [11] [nM] | inhibition [12] [%] | IC50 [13] [nM] | IC50 [14] [nM] | IC50 [15] [nM] | IC50 [16] [nM] | inhibition [17] [%] | inhibition [18] [%] | Compound
18.9 | 7.1 | 7.1 | 1.6 | 63.7 | 35.7 | 2.43 | 0.21 | 1.43 | 95 | 4.21 | 16 | 40 | – | – | – | – | – | Nc1ccc(-c2nc(N3CCOCC3)c3cnn(CCCCCCC(=O)NO)c3n2)cc1
52.1 | 42.9 | 34.8 | – | – | – | – | – | – | – | – | – | 3.1 | 5.86 | 8.01 | 3.97 | 83.4 | 69.3 | CCN1CCN(C(=O)Nc2ccc(-c3nc(N4CCOCC4)c4cnn(CCCCCCC(=O)NO)c4n3)cc2)CC1
62.2 | 83.5 | 70.4 | – | – | – | – | – | – | – | – | – | 3.4 | 7.01 | 35.3 | 8.55 | 98.1 | 52.7 | CN1CCN(C(=O)Nc2ccc(-c3nc(N4CCOCC4)c4cnn(CCCCCCC(=O)NO)c4n3)cc2)CC1
